Bioassay records deposited in PubChem by Johns Hopkins Ion Channel Center.
The list is not random: actives were taken first. Their share in the collection is about 3.5%.
MrgX1 agonist: agonists of human MrgX1 receptor, primary screen, HEK293 cells, Fluo-4 calcium flux. Mas-related G-protein coupled receptor member X1 (Homo sapiens), Q96LB2. Fluo-4 calcium fluorescence, agonist mode; active compounds read high. B-score at 10 µM. 310,000 tested, 0.44% active. AID 588627, 2011;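 active = calcium response B-score plate-corrected fluorescence ratio at least 3 library SD, with starting fluorescence B-score inside 5 SD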
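Test system: Stable human MrgX1 HEK293 cell line | Schedule: Overnight plating before 1 h dye loading | Read-out basis: Baseline-normalised fluorescence change ratio, B-scored | Detection: Kinetic calcium dye fluorescence, Fluo-4 NW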
RGS4 inh: RGS4 inhibitors, primary screen, cell-based, HEK293 M3R inducible RGS4, calcium flux; Regulator of G-protein signaling 4 (Homo sapiens), P49798; Fluo-4 calcium flux; active compounds read high; triggered by carbachol at its EC20; B-score at 10 µM; 310,000 tested, 0.45% active;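 active = B-score, a plate-corrected calcium signal, over three deviations above library mean, with baseline fluorescence within five deviations of library mean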;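 also: RGS4 expression induced by doxycycline in cells with stable M3 receptor; B-score is computed from the integrated fluorescence ratio over baseline after carbachol; higher B-score means a larger calcium signal and so more RGS4 inhibition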
Target sequence (P49798 whole entry, looked up): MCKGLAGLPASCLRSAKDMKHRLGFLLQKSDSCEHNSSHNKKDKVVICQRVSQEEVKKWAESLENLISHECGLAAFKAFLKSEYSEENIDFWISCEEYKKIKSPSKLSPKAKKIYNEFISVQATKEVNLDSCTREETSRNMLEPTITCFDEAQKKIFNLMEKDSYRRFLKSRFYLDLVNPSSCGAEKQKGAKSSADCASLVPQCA
RGS4 pot: RGS4 potentiators or activators, primary screen, cell-based, HEK293 M3R inducible RGS4, calcium flux; carbachol calcium flux Fluo4; active compounds read low; B-score at 10 µM; 310,000 tested, 0.92% active; AID 463111, 2010;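 active = B-score of the integrated calcium signal more than 4 SD below the library mean, with starting fluorescence not abnormally high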;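 also: negative B-score means reduced calcium response which marks RGS4 activation or potentiation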
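Test system: HEK293 cells with stable M3R and inducible RGS4; also added: carbachol at ECmax as muscarinic agonist stimulus; schedule: dye loading 30 min 37 °C, buffer rest 30 min RT; technique: kinetic calcium fluorescence imaging with Fluo4-AM dye, 2 µM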
MrgX1 allo act: positive allosteric modulators of MrgX1, primary screen, HEK293 cells, Fluo-4 calcium flux; Mas-related G-protein coupled receptor member X1 (Homo sapiens), Q96LB2; AID 588675, 2011; B-score at 10 µM; 310,000 tested, 0.63% active; FDSS; active compounds read high;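 active = plate-corrected calcium response at least 3 library SD above typical, normal starting fluorescence, not activating the receptor alone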;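 also: compound read alongside a low EC10 to EC30 dose of BAM8-22 agonist; peak minus trough fluorescence over baseline measured at the second addition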
MrgX1 antag: antagonists of human MrgX1 receptor, primary screen, HEK293 cells, Fluo-4 calcium flux | Mas-related G-protein coupled receptor member X1 (Homo sapiens), Q96LB2 | BAM8-22 antagonism; active compounds read low | B-score at 10 µM | 310,000 tested, 1.3% active | AID 588676, 2011;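 active = calcium-response B-score plate-corrected more than 3 library SD below zero, starting fluorescence within 5 deviations, no agonist response on first addition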;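 also: peak minus trough fluorescence over baseline after final BAM8-22 challenge near maximal dose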
Active calls of the source: *; i = inactive.

SMILES	MrgX1 agonist	RGS4 inh	RGS4 pot	MrgX1 allo act	MrgX1 antag
CS(=O)(=O)N(CC(=O)Nc1ccc(F)c(F)c1)c1cccc([N+](=O)[O-])c1	i	i	i	8.55*	i
COc1cc(/C=C(\C#N)C(=O)NC2CCCCC2C)ccc1OS(=O)(=O)c1ccc(C)cc1 (configuration not stated)	i	i	i	i	i
COc1cccc(/C=C/C(=O)OCC(=O)c2ccc3c(c2)NC(=O)CO3)c1OC	i	i	i	11.4*	i
COc1ccc(/C=C2\SC(=S)N(NS(=O)(=O)c3ccccc3)C2=O)c(OC)c1	i	i	-7.46*	i	-8.67*
COc1ccc(OC)c(S(=O)(=O)N2CCCC(C(=O)NCc3ccncc3)C2)c1 (configuration not stated)	i	i	i	i	i
O=C(CSc1nnc(CNC(=O)c2ccc(F)cc2)o1)NCc1ccccc1Cl	i	i	i	i	i
CCOc1ccc(NC(=O)CN2CCN(C(=O)C3CCCO3)CC2)cc1 (configuration not stated)	i	i	i	i	i
CC1(C)CC(=O)C2=C(C1)OC(N)=C(C#N)C2C#Cc1ccccc1 (configuration not stated)	53*	i	i	i	i
COCCN(C(=O)COC(=O)CCc1ccccc1OC)c1c(N)n(Cc2ccccc2)c(=O)[nH]c1=O	i	i	i	i	-6.02*
O=C(O)CSc1nnnn1-c1ccccc1	i	i	i	i	i
O=C(CCl)N1CCCC1c1ccc2c(c1)OCCO2 (configuration not stated)	i	i	i	i	i
COc1ccc(C(=O)NNC(=S)NC(=O)c2cccnc2)cc1	i	i	i	i	i
C=CCC(O)(CCN1CCCCC1)c1ccccc1 (configuration not stated)	i	i	i	i	i
C=CCN(CC=C)C(=S)NC(=O)/C=C/c1ccc(OC)cc1	i	i	i	8.92*	i
C[C@H](NC(=O)N1CCn2c1nc1ccccc12)C(=O)N1CCCCC1	i	i	i	i	i
CN(C)CCCN(C(=O)c1ccc(S(=O)(=O)N2CCc3ccccc3C2)cc1)c1nc2ccc(F)cc2s1	i	i	i	i	i
O=[N+]([O-])c1ccc2nc(-c3ccc(Cl)cc3)[nH]c2c1	i	i	i	i	-5.79*
Cc1cc(C(=O)N2CCN(C(c3ccccc3)c3ccccc3)CC2)no1	i	i	i	i	i
COc1cc(OC)cc(C(=O)NNC(=O)C(=O)Nc2cc(OC)c(Cl)cc2OC)c1	i	i	i	i	i
CCn1nc(C)c(/C=N/NC(=O)c2ccoc2C)c1C	i	i	i	i	-5.58*
COc1cc(N)c(C(O)c2nccc3cc(OC)c(OC)cc23)cc1OC (configuration not stated)	i	i	i	i	i
Cc1ccc(S(=O)(=O)N2CCC(C(=O)OCC(=O)N(Cc3ccccc3)C(C)(C)C)CC2)cc1C	i	i	i	i	i
CC(C)(C)CC(=O)NC(=S)Nc1ccccc1[N+](=O)[O-]	i	i	i	i	-5.68*
COc1ccc(C(CCNCc2ccc(OC(C)C)cc2)C(C)C)cc1 (configuration not stated)	i	i	i	i	-5.42*
CCOCCCNc1nc2c(C)cccn2c(=O)c1/C=C1\SC(=S)N(CC(C)C)C1=O	i	i	i	i	-6.82*
SMILES	MrgX1 agonist	RGS4 inh	RGS4 pot	MrgX1 allo act	MrgX1 antag
CC(C)Cc1ccc(C(C)C(=O)N2CCOCC2)cc1 (configuration not stated)	i	i	i	i	i
Cc1ccc(S(=O)(=O)N(C)C)cc1NC(=O)COC(=O)COc1ccc2c(c1)CCC2	i	i	i	i	i
CCn1nc(C)c(CNCc2cn[nH]c2-c2cc3ccccc3o2)c1C	i	i	i	i	i
CC[n+]1c(C)sc2cc(C)ccc21	i	i	i	i	i
COc1cc(/C=C2/C(=O)N(c3cccc(Br)c3)N=C2C)cc(OC)c1O	62.5*	i	i	i	i
O=C(COc1ccccc1Cl)N1CCN(c2ccccn2)CC1	i	i	i	i	i
